In experiment [1] the test system is PC-3. The experiment is described as follows: Growth inhibition of human PC3 cells at 1 uM after 48 hrs by sulpharhodamine B assay. The format is functional. The settings on record: PC-3, 48 h, read-out: GI. The procedure, abridged: (§1)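 This is the SRB protein-stain assay on adherent cells in RPMI-1640/MEM with 10% FCS. Each compound in DMSO (vehicle <0.2%) was applied at a single fixed concentration for 48 h. Cells were fixed with TCA and stained with SRB, and the dye was solubilised in Tris and read at 570/620 nm. Percent growth inhibition is relative to vehicle-treated controls, reported as mean ± SD of three experiments run in triplicate.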

Experiment [2] has as its system HEp-2. The experiment is described as follows: Growth inhibition of human Hep2 cells at 1 uM after 48 hrs by sulpharhodamine B assay. It counts as functional. The following applies: HEp-2, 48 h, read-out: GI. The procedure, abridged: as §1
Experiment [3] relates to IMR-32. The experiment is described as follows: Growth inhibition of human IMR32 cells at 50 uM after 48 hrs by sulpharhodamine B assay. The format is functional. The settings on record: IMR-32, 48 h, read-out: GI. An outline of the steps: as §1
Experiment [4] deals with THP-1. In words: Growth inhibition of human THP1 cells at 30 uM after 48 hrs by sulpharhodamine B assay. The settings on record: THP-1, 48 h, read-out: GI. The format is functional. An outline of the steps:
(§2)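 Cells grown in RPMI-1640/MEM with 10% FCS, penicillin/streptomycin, 37 °C, 5% CO2. Seeded in 96-well plates, allowed to adhere overnight, then exposed 48 h to analogs in DMSO (vehicle <0.2% in controls). TCA-fixed, stained with 0.4% SRB in 1% acetic acid, dye solubilized in 10 mM Tris base, OD 570 nm (ref 620 nm). Mean ± SD of three experiments run in triplicate.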

The test system of experiment [5] is PC-3. The experiment is described as follows: Growth inhibition of human PC3 cells at 50 uM after 48 hrs by sulpharhodamine B assay. It counts as functional. The settings on record: PC-3, 48 h, read-out: GI. The procedure, abridged: as §2
In experiment [6] the test system is IMR-32. In words: Growth inhibition of human IMR32 cells at 30 uM after 48 hrs by sulpharhodamine B assay. The format is functional. The following applies: IMR-32, 48 h, read-out: GI. The procedure, abridged: as §1
The next experiment concerns T47D. In words: Cytotoxicity against human T47D cells. It counts as functional, cell-based.
The test system of experiment [7] is HEp-2. In words: Growth inhibition of human Hep2 cells at 30 uM after 48 hrs by sulpharhodamine B assay. The format is functional. The following applies: HEp-2, 48 h, read-out: GI. An outline of the steps: as §1
Experiment [8] relates to HeLa. The experiment is described as follows: Growth inhibition of human HeLa cells at 50 uM after 48 hrs by sulpharhodamine B assay. The format is functional. The following applies: read-out: GI. An outline of the steps:
as §1

The test system of experiment [9] is A549. In words: Growth inhibition of human A549 cells at 50 uM after 48 hrs by sulpharhodamine B assay. It counts as functional. The following applies: A549, 48 h, read-out: GI. An outline of the steps: as §1
In experiment [10] the test system is OVCAR-5. The experiment is described as follows: Growth inhibition of human OVCAR5 cells at 30 uM after 48 hrs by sulpharhodamine B assay. The format is functional. The settings on record: OVCAR-5, 48 h, read-out: GI. The procedure, abridged: as §1
Experiment [11] relates to PC-3. In words: Growth inhibition of human PC3 cells at 30 uM after 48 hrs by sulpharhodamine B assay. The format is functional. The following applies: PC-3, 48 h, read-out: GI. The procedure, abridged:
as §2

In experiment [12] the test system is HeLa. The experiment is described as follows: Growth inhibition of human HeLa cells at 30 uM after 48 hrs by sulpharhodamine B assay. The format is functional. The settings on record: read-out: GI. The procedure, abridged: as §1
Experiment [13] deals with MCF7. In words: Growth inhibition of human MCF7 cells at 50 uM after 48 hrs by sulpharhodamine B assay. The settings on record: MCF7, 48 h, read-out: GI. It counts as functional. The procedure, abridged:
as §1

Experiment [14] concerns THP-1. In words: Growth inhibition of human THP1 cells at 50 uM after 48 hrs by sulpharhodamine B assay. The following applies: THP-1, 48 h, read-out: GI. It counts as functional. An outline of the steps:
as §2

The test system of experiment [15] is OVCAR-5. The experiment is described as follows: Growth inhibition of human OVCAR5 cells at 50 uM after 48 hrs by sulpharhodamine B assay. It counts as functional. The settings on record: OVCAR-5, 48 h, read-out: GI. An outline of the steps:
as §1

Experiment [16] concerns A549. In words: Growth inhibition of human A549 cells at 30 uM after 48 hrs by sulpharhodamine B assay. The format is functional. The following applies: A549, 48 h, read-out: GI. The procedure, abridged:
as §1

Experiment [17] has as its system HEp-2. The experiment is described as follows: Growth inhibition of human Hep2 cells at 50 uM after 48 hrs by sulpharhodamine B assay. It counts as functional. The settings on record: HEp-2, 48 h, read-out: GI. The procedure, abridged: as §1
Experiment [18] has as its system MCF7. In words: Growth inhibition of human MCF7 cells at 30 uM after 48 hrs by sulpharhodamine B assay. The format is functional. The following applies: MCF7, 48 h, read-out: GI. An outline of the steps: as §1
Experiment [19] concerns MCF7. In words: Growth inhibition of human MCF7 cells at 1 uM after 48 hrs by sulpharhodamine B assay. It counts as functional. The settings on record: MCF7, 48 h, read-out: GI. The procedure, abridged:
as §1

In experiment [20] the test system is A549. In words: Growth inhibition of human A549 cells at 1 uM after 48 hrs by sulpharhodamine B assay. It counts as functional. The settings on record: A549, 48 h, read-out: GI. The procedure, abridged: as §1

Regarding `CO[C@@]12[C@H](COC(N)=O)C3=C(C(=O)C(C)=C(N)C3=O)N1C[C@@H]1N[C@@H]12` [MITOMYCIN], the inhibition of growth at 1 µM amounted to 70% in the experiment with PC-3 [1] and 78% in the experiment with HEp-2 [2].

By IC50 is commonly meant the concentration at which inhibition is half-maximal. High values mean a need for much substance, low ones inhibition by little substance. As to `C=C[C@@](C)(/C=C/c1ccc(O)cc1)CCC=C(C)C` [BAKUCHIOL], the inhibition of growth at 50 µM in the experiment on IMR-32 [3] came to 58%; in the experiment with PC-3 [5], 58%; in the experiment on HeLa [8] it was 55%; in the experiment on A549 [9], 63%; in the experiment with MCF7 [13] it was 63%; in the experiment on THP-1 [14], 74%. Besides, the results for the inhibition of growth at 50 µM in the experiment on OVCAR-5 [15] and with HEp-2 [17] were 66% and 53%, respectively. For the same compound, the inhibition of growth at 30 µM was 44% in the experiment on THP-1 [4]; 31% in the experiment with IMR-32 [6]; 20% in the experiment with HEp-2 [7]; 25% in the experiment on OVCAR-5 [10]; 21% in the experiment with PC-3 [11]; 20% in the experiment with HeLa [12]. Besides, the inhibition of growth at 30 µM in the experiment on A549 [16] is 30%; with MCF7 [18], 33%. The IC50 in the experiment with T47D came to 28.9 µM.

In the case of `COc1cccc2c1C(=O)c1c(O)c3c(c(O)c1C2=O)C[C@@](O)(C(=O)CO)C[C@@H]3O[C@H]1C[C@H](N)[C@H](O)[C@H](C)O1` [DOXORUBICIN], the figures for the inhibition of growth at 1 µM in the experiment with MCF7 [19] and in the experiment on A549 [20] were 85% and 76%, respectively.

These data come from ChEMBL document CHEMBL1944511, “Bakuchiol derivatives as novel and potent cytotoxic agents: a report” (Eur J Med Chem, 2012).
